Measured values gathered from unrelated publications.
Compare with care: the assays were run in different laboratories. ≈ marks a conversion by molar mass, not a printed value.

Compound | organism | assay | system | conditions | quantity | value
CC1(C)S[C@@H]2[C@H](NC(=O)[C@H](N)c3ccccc3)C(=O)N2[C@H]1C(=O)O | Listeria monocytogenes | microbial growth, agar dilution |  | 26.93 µM | inhibition | 100%
C[C@@H]1[C@H](O)[C@@H](C)/C=C/C=C/C=C/C=C/C=C/C=C/C=C/[C@H](O[C@@H]2O[C@H](C)[C@@H](O)[C@H](N)[C@@H]2O)C[C@@H]2O[C@](O)(C[C@@H](O)C[C@@H](O)[C@H](O)CC[C@@H](O)C[C@@H](O)CC(=O)O[C@H]1C)C[C@H](O)[C@H]2C(=O)O | Cryptococcus neoformans | microbial growth, broth dilution | ATCC90113 |  | IC50 | 0.69 µg/mL
O=C(O)c1nc2ccccc2c(=O)n1Cc1cn(-c2ccccc2[N+](=O)[O-])nn1 | Nakaseomyces glabratus | microbial growth, broth dilution | ATCC90030 | 24 h | IC50 | 487 µg/mL
CCCCCCC/C=C/C(=O)N1C(=O)/C(=C(/C)O)C(=O)C1CO (stereo not drawn) | Proteus vulgaris | microbial growth | ATCC33420 |  | MIC | > 200 µg/mL
CCOC(=O)c1nc2ccccc2c(=O)n1Cc1cn(-c2ccc(C)cc2)nn1 | Nakaseomyces glabratus | microbial growth, broth dilution | ATCC90030 | 24 h | IC50 | 8.4 µg/mL
N#CC(=Cc1ccccc1O)C1=NC(=O)C(=Cc2cn(-c3ccccc3)nc2-c2ccccc2)S1 | Bacillus subtilis | microbial growth, well diffusion |  | 100000 µg/mL | inhibition zone | 25 mm
O=C(O)c1nc2ccccc2c(=O)n1Cc1cn(-c2cccc(Cl)c2)nn1 | Nakaseomyces glabratus | microbial growth, broth dilution | ATCC90030 | 24 h | IC50 | 278 µg/mL
O=C(O)c1cn(C2CC2)c2cc(N3CCNCC3)c(F)cc2c1=O | Bacillus subtilis | microbial killing, broth dilution |  |  | MBC | 0.5 µg/mL (≈ 1.51 µM)
O=C1NC(=S)S/C1=C\c1c2ccccc2c(-c2ccc(N(c3ccccc3)c3ccccc3)cc2)c2ccccc12 | Bacillus subtilis | microbial killing, broth dilution | ATCC6633 |  | MBC | > 1000 µg/mL
CCOC(=O)c1nc2ccccc2c(=O)n1Cc1cn(-c2ccc([N+](=O)[O-])cc2)nn1 | Nakaseomyces glabratus | microbial growth, broth dilution | ATCC90030 | 24 h | IC50 | 316 µg/mL
Cc1c(NN=C2SC(C(C#N)=Cc3ccccc3)=NC2=O)c(=O)n(-c2ccccc2)n1C | Bacillus subtilis | microbial growth, well diffusion |  | 100000 µg/mL | inhibition zone | 17 mm
C[C@@H]1[C@H](O)[C@@H](C)/C=C/C=C/C=C/C=C/C=C/C=C/C=C/[C@H](O[C@@H]2O[C@H](C)[C@@H](O)[C@H](N)[C@@H]2O)C[C@@H]2O[C@](O)(C[C@@H](O)C[C@@H](O)[C@H](O)CC[C@@H](O)C[C@@H](O)CC(=O)O[C@H]1C)C[C@H](O)[C@H]2C(=O)O | Cryptococcus neoformans | microbial killing | ATCC90113 |  | MFC | 0.68 µM
Cc1ccc(-c2nn(-c3ccccc3)cc2C=c2sc(=CC#N)[nH]c2=O)cc1 | Bacillus subtilis | microbial growth, well diffusion |  | 100000 µg/mL | inhibition zone | 12 mm
C[C@@H]1[C@H](O)[C@@H](C)/C=C/C=C/C=C/C=C/C=C/C=C/C=C/[C@H](O[C@@H]2O[C@H](C)[C@@H](O)[C@H](N)[C@@H]2O)C[C@@H]2O[C@](O)(C[C@@H](O)C[C@@H](O)[C@H](O)CC[C@@H](O)C[C@@H](O)CC(=O)O[C@H]1C)C[C@H](O)[C@H]2C(=O)O | Nakaseomyces glabratus | microbial killing | ATCC90030 |  | MFC | 0.63 µg/mL
O=C1NC(=S)N/C1=C\c1ccc(-c2ccc(N(c3ccccc3)c3ccccc3)cc2)c2ccccc12 | Bacillus subtilis | microbial killing, broth dilution | ATCC6633 |  | MBC | > 1000 µg/mL
CCOC(=O)c1c(N)csc1-c1cn(-c2ccccc2)nc1-c1ccc(C)cc1 | Bacillus subtilis | microbial killing, broth dilution |  |  | MBC | 0.25 µg/mL (≈ 0.62 µM)
CCCCCCC/C=C/C(=O)N1C(=O)/C(=C(/C)O)C(=O)C1Cc1ccc(O)cc1 (stereo not drawn) | Proteus vulgaris | microbial growth | ATCC33420 |  | MIC | > 200 µg/mL
O=C(O)c1nc2ccccc2c(=O)n1Cc1cn(-c2ccc(F)cc2)nn1 | Nakaseomyces glabratus | microbial growth, broth dilution | ATCC90030 | 24 h | IC50 | 422 µg/mL
CCCCCCC/C=C/C(=O)N1C(=O)/C(=C(\O)C2CCNCC2)C(=O)C1CC(C)C (stereo not drawn) | Proteus vulgaris | microbial growth | ATCC33420 |  | MIC | 200 µg/mL (≈ 478 µM)
C[C@@H](c1ncncc1F)[C@](O)(Cn1cncn1)c1ccc(F)cc1F | Acanthamoeba polyphaga | parasite growth, resazurin |  | 7 days | IC50 | 55.3 µM
CCOC(=O)c1nc2ccccc2c(=O)n1Cc1cn(-c2ccccc2OC)nn1 | Nakaseomyces glabratus | microbial growth, broth dilution | ATCC90030 | 24 h | IC50 | 81.8 µg/mL
